Reference: ChEMBL document CHEMBL5055621, “Synthesis and Characterization of the Novel Rodent-Active and CNS-Penetrant P2X7 Receptor Antagonist Lu AF27139” (J Med Chem, 2021)

Experiments:
[1] = Half life in rat at 1 mg/kg, iv and 2 mg/kg, po; format: ADME, organism-based; settings: in vivo
Summary of the method: (§1)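 Rats received 1 mg/kg iv or 2 mg/kg po. The plasma concentration–time profile was analysed by a noncompartmental model to give half-life, Cmax, Tmax and absolute oral bioavailability.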

P2X purinoceptor 7 = target: T1, P2X purinoceptor 7 (Rattus norvegicus, UniProt Q64663); test: Antagonist activity at rat P2X7 receptor expressed in HEK293 cells assessed as inhibition of BzATP-induced calcium-flux measured after 60 mins by FLIPR analysis; format: cell-based
T1 sequence (Q64663 whole entry): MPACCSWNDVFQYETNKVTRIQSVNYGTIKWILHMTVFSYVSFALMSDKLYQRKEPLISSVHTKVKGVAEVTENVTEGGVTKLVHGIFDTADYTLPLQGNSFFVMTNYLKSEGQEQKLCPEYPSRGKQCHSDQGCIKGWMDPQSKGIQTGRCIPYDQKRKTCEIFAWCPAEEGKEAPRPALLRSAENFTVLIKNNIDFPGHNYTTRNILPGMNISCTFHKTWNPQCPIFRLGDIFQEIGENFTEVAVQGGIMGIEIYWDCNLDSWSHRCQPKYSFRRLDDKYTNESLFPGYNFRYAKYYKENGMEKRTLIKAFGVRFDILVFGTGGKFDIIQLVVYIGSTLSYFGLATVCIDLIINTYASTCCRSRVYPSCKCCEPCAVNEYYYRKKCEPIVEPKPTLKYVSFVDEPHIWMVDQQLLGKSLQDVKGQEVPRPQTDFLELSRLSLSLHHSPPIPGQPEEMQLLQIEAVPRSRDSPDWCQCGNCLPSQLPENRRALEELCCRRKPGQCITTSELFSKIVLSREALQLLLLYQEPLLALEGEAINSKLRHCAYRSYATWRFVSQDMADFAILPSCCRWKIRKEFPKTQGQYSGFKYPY
Summary of the method: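 Stable rat or mouse P2X7 HEK293 cells in HBSS/20 mM HEPES/2.5 mM probenecid/0.05% BSA, pH 7.4, were loaded with Fluo-4 NW (37 °C 30 min, RT 30 min). After 30 min at RT, calcium fluorescence was read by FLIPR; n ≥ 3.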

[2] = Cmax in rat at 2 mg/kg, po; format: ADME, organism-based; design: dose 2 mg/kg, route po; settings: in vivo; summary of the method: as §1
Cytochrome P450 2C9 = Cytochrome P450 2C9 (Homo sapiens, UniProt P11712); test: Inhibition of CYP2C9 (unknown origin) upto 25 uM; format: ADME
Sequence of Cytochrome P450 2C9 (P11712 whole entry): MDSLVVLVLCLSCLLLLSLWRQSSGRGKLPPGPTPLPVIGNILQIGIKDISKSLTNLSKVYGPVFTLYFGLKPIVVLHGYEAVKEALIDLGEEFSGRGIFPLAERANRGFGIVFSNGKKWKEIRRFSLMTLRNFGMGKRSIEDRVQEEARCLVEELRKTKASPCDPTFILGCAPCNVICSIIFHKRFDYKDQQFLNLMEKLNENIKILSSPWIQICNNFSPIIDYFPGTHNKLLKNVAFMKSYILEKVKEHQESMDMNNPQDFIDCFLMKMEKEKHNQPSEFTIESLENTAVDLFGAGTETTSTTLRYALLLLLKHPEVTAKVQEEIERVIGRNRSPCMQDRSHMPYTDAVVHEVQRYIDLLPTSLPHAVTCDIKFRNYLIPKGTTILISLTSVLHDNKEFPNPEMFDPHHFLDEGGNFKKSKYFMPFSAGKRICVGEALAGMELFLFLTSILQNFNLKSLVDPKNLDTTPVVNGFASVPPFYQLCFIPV

Cytochrome P450 2B6 = target: T2, Cytochrome P450 2B6 (Homo sapiens, UniProt P20813); test: Time dependent inhibition of CYP2B6 (unknown origin) upto 25 uM; format: ADME
T2 sequence (P20813 whole entry): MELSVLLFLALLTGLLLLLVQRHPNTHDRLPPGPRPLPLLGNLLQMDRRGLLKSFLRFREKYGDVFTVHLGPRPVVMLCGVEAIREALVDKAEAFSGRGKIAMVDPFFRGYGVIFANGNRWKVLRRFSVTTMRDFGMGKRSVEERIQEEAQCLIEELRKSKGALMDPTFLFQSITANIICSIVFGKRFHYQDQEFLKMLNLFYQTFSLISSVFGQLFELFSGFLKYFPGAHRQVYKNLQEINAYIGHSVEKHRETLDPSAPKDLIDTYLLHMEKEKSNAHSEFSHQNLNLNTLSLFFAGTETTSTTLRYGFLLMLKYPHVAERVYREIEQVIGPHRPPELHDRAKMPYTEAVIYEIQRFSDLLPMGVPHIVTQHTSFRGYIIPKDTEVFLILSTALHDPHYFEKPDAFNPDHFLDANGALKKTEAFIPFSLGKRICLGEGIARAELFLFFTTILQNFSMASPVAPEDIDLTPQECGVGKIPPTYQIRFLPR

[3] = Free plasma concentration in rat at 1 mg/kg, po after 2 hrs by ex vivo equilibrium dialysis; format: ADME, organism-based
Summary of the method: (§2)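 Male Sprague–Dawley rats were dosed orally at 1–100 mg/kg, and total plasma concentration was measured at 1 and 2 h. This was multiplied by fraction unbound from ex vivo equilibrium dialysis; mean ± SEM, n = 3 animals.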

[4] = target: T3, Potassium voltage-gated channel subfamily KQT member 1 (Homo sapiens, UniProt P51787); test: Inhibition of human KCNQ1 at 10 uM
T3 sequence (P51787 whole entry): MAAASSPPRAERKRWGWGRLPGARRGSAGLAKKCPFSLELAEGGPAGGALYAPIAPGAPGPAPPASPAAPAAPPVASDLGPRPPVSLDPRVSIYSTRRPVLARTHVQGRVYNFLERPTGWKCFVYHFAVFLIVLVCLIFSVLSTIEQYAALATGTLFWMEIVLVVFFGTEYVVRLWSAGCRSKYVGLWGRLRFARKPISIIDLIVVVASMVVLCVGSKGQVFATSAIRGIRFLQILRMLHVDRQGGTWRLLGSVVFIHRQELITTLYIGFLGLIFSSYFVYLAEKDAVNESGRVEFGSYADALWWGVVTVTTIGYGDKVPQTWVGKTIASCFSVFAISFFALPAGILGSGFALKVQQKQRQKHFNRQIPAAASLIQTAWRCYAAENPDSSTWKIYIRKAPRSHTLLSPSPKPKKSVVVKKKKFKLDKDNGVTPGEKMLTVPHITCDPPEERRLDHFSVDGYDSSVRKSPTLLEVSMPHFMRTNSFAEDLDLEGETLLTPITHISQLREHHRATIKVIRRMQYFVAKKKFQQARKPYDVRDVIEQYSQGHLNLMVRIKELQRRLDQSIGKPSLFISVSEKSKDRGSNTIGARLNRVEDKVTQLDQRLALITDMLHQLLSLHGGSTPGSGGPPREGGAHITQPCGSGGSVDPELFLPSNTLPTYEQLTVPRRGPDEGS
Summary of the method: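 Human Nav1.5, Cav1.2 and KCNQ1/minK channels were tested at 10 μM.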

[5] = Cmax in male rat at 3 mg/kg, po after 7 days; format: ADME, organism-based; design: dose 3 mg/kg, time 7 day, route po; settings: in vivo
[6] = Reduction in LPS/BzATP-induced IL-1beta release in icv dosed C57BL/6NCrl mouse frontal cortex assessed as minimal effective dose pretreated 1 hr before BzATP stimulus; format: functional; settings: read-out: MED
Summary of the method: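 Rats and mice with frontal cortex microdialysis probes and a lateral ventricle cannula received icv LPS (rat 3 μg/5 μL; mouse 0.1 μg/3 μL), and 1 h later oral compound in 20% HP-β-cyclodextrin. BzATP icv (rat 50 μg; mouse 5 μg) followed 1 h later.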

[7] = Tmax in male rat at 150 mg/kg, po after 7 days; format: ADME, organism-based; settings: in vivo, time 7 day
[8] = Inhibition of BzATP-induced IL-1beta in rat primary microglia cells primed with LPS measured after repeated BzATP treatment by microplate reader; format: functional, tissue-based
Summary of the method: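 Cortical microglia from rat (P3 pups) or mouse were plated 1 day before assay and primed with 3 EU/mL LPS for 3.5 h. Compound was added for 30 min, then BzATP (1 mM) for 30 min at 37 °C. IL-1β was measured by MesoScale assay, normalised to BCA protein, and given as mean ± SD.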

[9] = AUC (0 to 8 hrs) in female mouse at 100 mg/kg, po administered as single dose; settings: in vivo
[10] = Tmax in female mouse at 100 mg/kg, po after 14 days; settings: in vivo
[11] = Free plasma concentration in rat at 100 mg/kg, po after 1 hr by ex vivo equilibrium dialysis; format: ADME, organism-based; summary of the method: as §2

- half-life [1]: 2.7 h
- IC50 (P2X purinoceptor 7): 2.4 nM
- Cmax [2]: 2700 nM
- inhibition (INH) (Cytochrome P450 2C9): Not Active
- TDI (Cytochrome P450 2B6): Not Active
- Cp(f) [3]: 22.8 nM
- inhibition (INH) [4]: Not Active
- Cmax [5]: 4640 nM
- Tmax [7]: 4 h
- IC50 [8]: 38 nM
- AUC(0-t) at 8 h [9]: 399 µM·h
- Tmax [10]: 1 h
- Cp(f) [11]: 1460 nM
Compound: O=C(NC[C@H](c1ccc(Cl)cc1)N1CCOCC1)c1sc(-c2ncccn2)nc1C(F)(F)F
- minimal effective dose [6]: 10 mg/kg
